Measurements from ChEMBL document CHEMBL2375225, “Structure-activity relationship of 5-chloro-2-methyl-3-(1,2,3,6-tetrahydropyridin-4-yl)-1H-indole analogues as 5-HT(6) receptor agonists” (Eur J Med Chem, 2013).
pEC50, pIC50: −log10 of the molar value.

Assays:
[1] = biological target: 5-hydroxytryptamine receptor 1B (Rattus norvegicus, UniProt P28564); assay: Displacement of [125I]-iodocyanopindolol from rat 5HT1B receptor
[2] = biological target: T1, 5-hydroxytryptamine receptor 1A (Rattus norvegicus, UniProt P19327); assay: Displacement of [3H]-8-OH-DPAT from rat 5HT1A receptor
T1 sequence (P19327 whole entry): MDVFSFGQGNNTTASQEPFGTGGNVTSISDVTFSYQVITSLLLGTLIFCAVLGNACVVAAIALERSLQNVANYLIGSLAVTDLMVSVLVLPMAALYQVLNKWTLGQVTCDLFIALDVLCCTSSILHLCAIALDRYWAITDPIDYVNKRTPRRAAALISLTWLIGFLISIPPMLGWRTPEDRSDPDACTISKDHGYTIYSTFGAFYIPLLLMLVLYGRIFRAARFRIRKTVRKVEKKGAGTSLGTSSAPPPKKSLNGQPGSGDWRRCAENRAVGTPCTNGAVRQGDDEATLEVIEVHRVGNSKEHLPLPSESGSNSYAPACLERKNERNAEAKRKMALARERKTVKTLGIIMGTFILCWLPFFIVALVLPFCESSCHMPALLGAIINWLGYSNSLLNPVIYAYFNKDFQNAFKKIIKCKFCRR

[3] = biological target: Sodium-dependent serotonin transporter (Rattus norvegicus, UniProt P31652); assay: Displacement of [3H]-5-HT from rat SERT
[4] = biological target: 5-hydroxytryptamine receptor 2A (Homo sapiens, UniProt P28223); assay: Displacement of [3H]-ketanserin from human 5HT2A receptor
[5] = biological target: T2, 5-hydroxytryptamine receptor 6 (Homo sapiens, UniProt P50406); assay: Displacement of [3H]LSD from human 5HT6 receptor expressed in HEK cell membranes after 1 hr by liquid scintillation counting analysis; design: species or system HEK293
How it was run: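 Compounds were made up as 1 mM DMSO stocks and diluted in 20 mM HEPES, 0.1% ascorbic acid, pH 7.4. They were incubated 1 h at 37 °C with [3H]LSD (1 nM final) and membranes (23 µg protein) from HEK cells expressing human 5-HT6. Binding was stopped by filtration through GF/B filters presoaked in 0.1% polyethyleneimine, with three buffer washes, then counted by liquid scintillation. Single determination.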

[6] = biological target: T2, 5-hydroxytryptamine receptor 6; assay: Partial agonist activity at human 5HT6 receptor expressed in BHK cells assessed as stimulation of cAMP production after 45 minutes; assay type: functional, cell-based
How it was run: (§1)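 BHK cells stably transfected with the human 5-HT6 receptor, grown in MEM-α with 10% dialysed heat-inactivated FCS at 37 °C under 5% CO2. Cells were detached with 5 mM EDTA in PBS, seeded at 10,000 cells/well and left to adhere ≥12 h. They were then washed and placed in serum-free MEM-α, exposed to compound for 45 min, washed with PBS, and intracellular cAMP measured by enzyme immunoassay.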

[7] = biological target: T3, 5-hydroxytryptamine receptor 2C (Homo sapiens, UniProt P28335); assay: Displacement of [3H]-mesulergine from human 5HT2C receptor
T3 sequence (P28335 whole entry): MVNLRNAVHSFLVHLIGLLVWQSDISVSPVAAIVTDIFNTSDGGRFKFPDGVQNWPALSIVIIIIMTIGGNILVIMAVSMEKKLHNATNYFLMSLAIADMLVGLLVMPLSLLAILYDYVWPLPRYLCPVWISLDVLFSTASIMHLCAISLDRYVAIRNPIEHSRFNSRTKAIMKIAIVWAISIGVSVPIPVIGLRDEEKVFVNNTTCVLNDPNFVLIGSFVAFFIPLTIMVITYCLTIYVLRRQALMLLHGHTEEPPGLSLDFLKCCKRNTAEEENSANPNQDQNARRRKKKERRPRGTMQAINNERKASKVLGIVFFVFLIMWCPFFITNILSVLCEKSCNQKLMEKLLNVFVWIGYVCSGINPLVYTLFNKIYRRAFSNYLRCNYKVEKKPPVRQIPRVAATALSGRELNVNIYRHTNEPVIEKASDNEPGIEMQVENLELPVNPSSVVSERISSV

[8] = biological target: T2, 5-hydroxytryptamine receptor 6; assay: Partial agonist activity at human 5HT6 receptor expressed in BHK cells assessed as stimulation of cAMP production after 45 minutes relative to control; assay type: functional, cell-based; how it was run: as §1
[9] = Displacement of [3H]-5-HT from calf 5HT1D receptor; design: species or system Bos taurus
[10] = biological target: 5-hydroxytryptamine receptor 7 (Homo sapiens, UniProt P34969); assay: Displacement of [3H]LSD from human 5HT7 receptor
[11] = biological target: T2, 5-hydroxytryptamine receptor 6; assay: Antagonist activity at human 5HT6 receptor expressed in human HeLa cells assessed as inhibition of 5HT-induced cAMP accumulation relative to control; assay type: functional, cell-based; design: scale not given: the % may be the effect or the level left
[12] = biological target: T2, 5-hydroxytryptamine receptor 6; assay: Displacement of [3H]LSD from human 5HT6 receptor expressed in CHO cell membranes after 1 hr by liquid scintillation counting analysis
[13] = Displacement of [3H]-GR65630 from 5HT3 receptor in rat/mouse NG108 cells; assay type: cell-based
[14] = biological target: T2, 5-hydroxytryptamine receptor 6; assay: Agonist activity at human 5HT6 receptor expressed in BHK cells assessed as stimulation of cAMP production after 45 minutes relative to control; assay type: functional, cell-based; how it was run: as §1
[15] = biological target: T2, 5-hydroxytryptamine receptor 6; assay: Agonist activity at human 5HT6 receptor expressed in BHK cells assessed as stimulation of cAMP production after 45 minutes; assay type: functional, cell-based; how it was run: as §1
[16] = biological target: 5-hydroxytryptamine receptor 4 (Cavia porcellus, UniProt O70528); assay: Displacement of [3H]-GR113808 from guinea pig 5HT4 receptor
Chain of 5-hydroxytryptamine receptor 4 (O70528 whole entry): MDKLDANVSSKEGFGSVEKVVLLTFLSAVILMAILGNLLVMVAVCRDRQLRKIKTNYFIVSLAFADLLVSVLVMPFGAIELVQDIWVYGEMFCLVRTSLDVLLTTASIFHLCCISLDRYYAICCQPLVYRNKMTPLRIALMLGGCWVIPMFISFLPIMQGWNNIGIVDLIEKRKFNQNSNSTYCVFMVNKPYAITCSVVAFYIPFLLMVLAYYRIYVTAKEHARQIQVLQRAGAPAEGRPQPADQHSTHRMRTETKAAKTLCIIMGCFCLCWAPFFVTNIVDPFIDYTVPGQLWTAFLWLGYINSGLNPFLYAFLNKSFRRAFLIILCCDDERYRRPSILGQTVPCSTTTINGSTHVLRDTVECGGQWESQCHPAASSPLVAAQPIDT

Chain of Sodium-dependent serotonin transporter (P31652 whole entry): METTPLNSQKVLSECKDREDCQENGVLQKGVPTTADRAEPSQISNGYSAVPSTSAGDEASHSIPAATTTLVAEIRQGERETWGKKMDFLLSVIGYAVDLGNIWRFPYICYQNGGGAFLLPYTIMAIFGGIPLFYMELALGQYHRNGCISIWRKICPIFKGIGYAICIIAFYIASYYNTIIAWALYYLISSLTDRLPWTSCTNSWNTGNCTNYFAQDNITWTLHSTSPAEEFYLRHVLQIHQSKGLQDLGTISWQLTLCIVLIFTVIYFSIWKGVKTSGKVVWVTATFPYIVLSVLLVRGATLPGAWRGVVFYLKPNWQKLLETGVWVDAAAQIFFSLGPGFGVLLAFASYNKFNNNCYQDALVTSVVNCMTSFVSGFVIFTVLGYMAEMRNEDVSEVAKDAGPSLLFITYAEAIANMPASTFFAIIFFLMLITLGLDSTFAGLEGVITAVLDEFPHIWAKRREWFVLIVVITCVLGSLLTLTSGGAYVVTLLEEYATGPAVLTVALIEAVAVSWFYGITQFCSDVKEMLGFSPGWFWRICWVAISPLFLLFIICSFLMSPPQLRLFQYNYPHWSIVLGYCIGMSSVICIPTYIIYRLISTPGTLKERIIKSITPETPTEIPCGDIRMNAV
Chain of 5-hydroxytryptamine receptor 2A (P28223 whole entry): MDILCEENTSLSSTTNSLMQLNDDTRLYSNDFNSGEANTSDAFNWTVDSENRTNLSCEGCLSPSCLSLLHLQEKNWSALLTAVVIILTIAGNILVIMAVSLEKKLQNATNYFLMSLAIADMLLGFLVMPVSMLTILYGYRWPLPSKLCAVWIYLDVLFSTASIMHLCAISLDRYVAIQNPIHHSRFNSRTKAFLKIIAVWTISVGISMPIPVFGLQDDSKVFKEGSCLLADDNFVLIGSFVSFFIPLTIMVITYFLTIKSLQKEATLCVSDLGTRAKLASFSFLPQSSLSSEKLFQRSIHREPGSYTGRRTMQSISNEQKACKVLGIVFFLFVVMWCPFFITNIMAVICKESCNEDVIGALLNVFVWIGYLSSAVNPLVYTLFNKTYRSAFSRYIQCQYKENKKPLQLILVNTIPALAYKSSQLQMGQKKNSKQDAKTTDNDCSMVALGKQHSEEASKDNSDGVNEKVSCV
T2 sequence (P50406 whole entry): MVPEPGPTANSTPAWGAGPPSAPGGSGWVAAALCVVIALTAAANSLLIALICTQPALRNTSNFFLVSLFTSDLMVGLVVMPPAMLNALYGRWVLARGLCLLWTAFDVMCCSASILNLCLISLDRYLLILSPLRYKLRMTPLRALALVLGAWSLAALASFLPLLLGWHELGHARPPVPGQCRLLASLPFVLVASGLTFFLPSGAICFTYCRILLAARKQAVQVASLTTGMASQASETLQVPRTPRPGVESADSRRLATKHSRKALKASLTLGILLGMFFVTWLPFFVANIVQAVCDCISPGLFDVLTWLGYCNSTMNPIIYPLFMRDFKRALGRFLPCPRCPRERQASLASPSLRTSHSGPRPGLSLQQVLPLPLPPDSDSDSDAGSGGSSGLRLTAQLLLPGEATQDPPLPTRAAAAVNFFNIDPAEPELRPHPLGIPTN
Chain of 5-hydroxytryptamine receptor 7 (P34969 whole entry): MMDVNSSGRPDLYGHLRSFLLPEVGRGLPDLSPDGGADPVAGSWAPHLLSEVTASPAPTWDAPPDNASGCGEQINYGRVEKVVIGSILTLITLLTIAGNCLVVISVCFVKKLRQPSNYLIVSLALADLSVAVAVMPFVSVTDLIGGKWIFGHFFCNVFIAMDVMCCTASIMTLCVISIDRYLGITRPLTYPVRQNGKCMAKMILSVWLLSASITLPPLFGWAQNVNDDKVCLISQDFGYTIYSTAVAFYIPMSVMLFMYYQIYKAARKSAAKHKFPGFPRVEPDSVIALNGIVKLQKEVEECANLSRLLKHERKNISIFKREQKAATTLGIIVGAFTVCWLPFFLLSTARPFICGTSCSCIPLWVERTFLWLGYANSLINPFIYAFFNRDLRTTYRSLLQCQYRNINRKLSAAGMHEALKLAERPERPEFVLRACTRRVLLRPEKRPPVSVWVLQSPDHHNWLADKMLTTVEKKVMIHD
Chain of 5-hydroxytryptamine receptor 1B (P28564 whole entry): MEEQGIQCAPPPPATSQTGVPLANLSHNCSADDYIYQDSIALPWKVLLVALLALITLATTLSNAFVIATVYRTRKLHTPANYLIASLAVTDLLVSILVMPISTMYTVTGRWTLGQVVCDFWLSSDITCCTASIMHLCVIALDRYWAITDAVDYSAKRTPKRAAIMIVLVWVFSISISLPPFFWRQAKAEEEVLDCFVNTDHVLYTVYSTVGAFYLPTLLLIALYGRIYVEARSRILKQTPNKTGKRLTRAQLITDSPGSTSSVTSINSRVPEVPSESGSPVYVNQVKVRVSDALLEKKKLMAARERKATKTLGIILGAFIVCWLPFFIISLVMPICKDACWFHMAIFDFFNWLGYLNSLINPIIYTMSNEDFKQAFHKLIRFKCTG

SMILES	pIC50 [1]	pIC50 [2]	pIC50 [3]	pIC50 [4]	pIC50 [5]	pEC50 [6]	pIC50 [7]	Activity [8] [%]	pIC50 [9]	pIC50 [10]	also measured
Cc1[nH]c2ccc(OS(=O)(=O)C(F)(F)F)cc2c1C1=CCNCC1	7.54	< 6.00	< 6.00	< 6.00	7.30	7.49	6.00	65	7.46	5.74	
Cc1[nH]c2ccc(Oc3ccccc3[N+](=O)[O-])cc2c1C1=CCNCC1					8.05						
Cc1c(C2=CCNCC2)c2cc(Cl)ccc2n1S(=O)(=O)c1ccccc1											Activity [11]: 0%; pIC50 [12]: 8.70
CCn1c(C)c(C2=CCNCC2)c2cc(Cl)ccc21					7.00						
Cc1[nH]c2ccc(-c3ccccc3)cc2c1C1=CCNCC1	6.85	< 6.00	< 6.00	< 6.00	6.00		< 6.00		6.41	5.43	
N#Cc1ccc2[nH]cc(C3=CCNCC3)c2c1					7.70	6.89		44			
Cc1[nH]c2ccc([N+](=O)[O-])cc2c1C1=CCNCC1	6.24	6.05	< 6.00	6.00	8.00	7.49	< 6.00	28	6.51	< 6.00	
Cc1[nH]c2ccc(-c3ccsc3)cc2c1C1=CCNCC1	7.92	< 6.00	< 6.00	< 6.00	6.15		< 6.00		7.48	6.16	
COc1ccc2[nH]cc(C3=CCNCC3)c2c1 [RU-24969]	8.22								7.70		pIC50 [13]: < 6.00
Cc1[nH]c2ccc(NS(=O)(=O)c3ccccc3)cc2c1C1=CCNCC1						7.68		60			pIC50 [12]: 7.54
Cc1[nH]c2ccc(OC(C)C)cc2c1C1=CCNCC1					7.00						
C1=C(c2c(-c3ccccc3)[nH]c3ccccc23)CCNC1	< 6.00	< 6.00		7.30			7.00		< 6.00		pIC50 [13]: 6.57
Cc1c(C2=CCNCC2)c2cc(Cl)ccc2n1C					7.40						
Cc1[nH]c2ccc(Br)cc2c1C1=CCNCC1	7.12	6.18	5.32	6.40	8.00		6.38		6.89	6.32	Activity [14]: 100%; pEC50 [15]: 8.57
CSc1ccc2[nH]c(C)c(C3=CCNCC3)c2c1					7.70	8.18		58			
Cc1[nH]c2ccccc2c1C1=CCNCC1	6.05	5.24	< 6.00	5.82	6.70	5.96	5.54	78	5.92	< 6.00	pIC50 [16]: 6.00; pIC50 [13]: 5.64
CCCn1c(C)c(C2=CCNCC2)c2cc(Cl)ccc21					7.10						
Cc1[nH]c2ccc(F)cc2c1C1=CCNCC1	6.70	< 6.00	5.72	6.02	7.52		6.15		6.80	5.51	Activity [14]: 100%; pEC50 [15]: 8.28
